FLuc act counter: affects firefly luciferase, flagging false hits in luciferase stimulation screens; ATPlite luciferase biochemical, luminescence, 10 min; 0 = ATP-free wells, 1 = DMSO control; 200,000 tested, under 10 active; activation factor at 10 µM;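 active means luciferase activation factor, scaled between plate controls, of at least 2 with compound at 10 µM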
Target sequence (P08659 whole entry, looked up): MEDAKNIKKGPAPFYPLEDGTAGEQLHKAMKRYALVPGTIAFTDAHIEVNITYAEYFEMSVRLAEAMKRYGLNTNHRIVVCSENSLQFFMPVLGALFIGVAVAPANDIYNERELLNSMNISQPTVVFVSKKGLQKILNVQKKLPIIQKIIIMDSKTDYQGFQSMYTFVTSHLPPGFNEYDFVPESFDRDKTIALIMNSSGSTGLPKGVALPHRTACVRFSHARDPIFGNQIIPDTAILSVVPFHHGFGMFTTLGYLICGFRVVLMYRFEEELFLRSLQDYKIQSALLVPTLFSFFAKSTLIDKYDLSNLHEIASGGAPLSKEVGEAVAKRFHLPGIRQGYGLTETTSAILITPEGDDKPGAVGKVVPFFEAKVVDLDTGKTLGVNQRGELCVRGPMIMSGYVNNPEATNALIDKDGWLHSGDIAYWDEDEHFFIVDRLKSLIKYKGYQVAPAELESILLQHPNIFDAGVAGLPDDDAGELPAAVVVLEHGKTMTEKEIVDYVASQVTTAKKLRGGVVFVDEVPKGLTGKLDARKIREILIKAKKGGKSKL
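test system = cell-free luciferase reagent | medium = PBS as buffer for the ATP substrate | dosing = test compounds dosed from 2 mM stocks in 100% DMSO | incubation = 10 min at ambient temperature | detection = luminescence measurement of luciferase light output | benchmarks = low control with PBS replacing ATP, high control enzyme plus ATP without compound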
NF-kB expr up: NF-kB expression increase, human neuronal cells | NF-kB reporter expression; active compounds read high | fold change at 12.5 µM | 1.6% of 190,000 active; in the data active means fold change above about 3.3
STAT1 activator: STAT1 signaling activation; NIH 3T3 STAT1-luciferase reporter, IFN-gamma, luminescence; 100% = IFN-gamma alone, no compound; activation (% of control), % at 5.5 µM; 2.6% of 200,000 active; AID 932;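 active means activation above the screen-wide mean activation plus 3 SD, cut at about 130% in these data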;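 further: raw ratio to IFN-gamma control signal so 100% means no change and 0% no light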
APP 5'UTR act: APP 5'UTR luciferase reporter activation | SH-SY5Y APP 5'UTR luciferase reporter, luminescence; zero percent = DMSO vehicle wells | activation, % at 2 µM | 1% of 190,000 active | AID 1276;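 active means activation above a set limit, based on mean plus 3 SD of controls, cut at about 140% in these data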
Rad51 HR inh: Rad51 (human) homologous recombination inhibition; Q06609; hRad51 DNA strand exchange, fluorescence dequenching; inhibition, % at 10 µM; 0.085% of 200,000 active;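 active means inhibition above 40% at the single screening dose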;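 further: 0% = DMSO control wells and 100% = blanks with heterologous ssDNA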
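System: hRad51 filaments on single-stranded DNA; reagent: Fluorescein- and BHQ1-tagged 47-mer duplex; compound dosing: one concentration, 10 µM final; timing: filaments 15 min 37 °C, then compound 30 min; measured by: fluorescein emission 520 nm, excitation 485 nm; benchmarks: per-plate controls and blanks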
FLuc inhib CS: counter-screen for luciferase assay inhibitors: firefly luciferase inhibition; 1.5% of 200,000 active; inhibition, % at 10 µM; ATPLite firefly luciferase biochemical luminescence, 10 min; AID 1006; P08659;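 active means inhibition above about 50% when tested at 10 µM, limit read from the data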
STAT1 act conf: confirmation of STAT1 signaling activators; shares compounds with STAT1 activator; activation (% of control), % at 5.7 µM; NIH 3T3 STAT1-luciferase reporter, IFN-gamma potentiation, luminescence; 100% = IFN-gamma EC80 alone, no compound; 97% of 1,200 active; AID 1262;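 active means activation above a set limit carried over from the earlier primary STAT1 screen, cut at about 140% in these data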;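 further: simple ratio to median IFN-gamma plus DMSO wells so 0% means no light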
NFkB act: NF-kappaB activation in STAT1 activator counter-screen; shares compounds with STAT1 activator; HEK293T NF-kB luciferase reporter, TNF-alpha stimulated, luminescence; 100% = TNF-alpha with vehicle only; activation (% of control), % at 5.7 µM; 43% of 1,200 active; AID 1306;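 active means activation above the mean of solvent-only control wells plus 3 SD, set per campaign, cut at about 130% in these data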;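 further: TNF-alpha given at a submaximal dose yielding about 80% of full reporter signal; values are well signal over median control so 100% means no change and 0% no light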
STAT3 act STAT1c: counter-screen for STAT1 activators: human STAT3 activation | U3A cells STAT3-luciferase reporter, IL-6, luminescence; cells lack STAT1; 100 = IL-6 alone, no compound effect | 46% of 1,200 active | shares compounds with STAT1 activator | activation (% of control), % at 5.7 µM;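 active means activation above the solvent-only control well mean plus 3 SD, set per plate batch, cut at about 110% in these data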;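 further: 0% = no luminescence and 100% = median IL-6 plus DMSO wells; higher means more STAT3 reporter activation so hits are non-selective activators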
* hit, by the source's call; · = no result shown. This is a sample that favours compounds with a hit; in the whole collection about 3.9% have one here.

SMILES	FLuc act counter	NF-kB expr up	STAT1 activator	APP 5'UTR act	Rad51 HR inh	FLuc inhib CS	STAT1 act conf	NFkB act	STAT3 act STAT1c
O=C(Nc1ccn(Cc2ccc(Cl)cc2)n1)c1ccccc1	0.7	2.5	151*	47	-7	25	152*	122	112*
COc1ccc2c(c1OC)C(=O)OC2Nc1nc(-c2cc3ccccc3oc2=O)cs1 (stereo not drawn)	0.6	6.7*	182*	153*	10	36	195*	117	102
CN(Cc1ccccc1NS(=O)(=O)c1ccc2ccccc2c1)C1CCCCC1	1.1	0.83	96	-2	-4	-6	·	·	·
CCOc1ccc(NC(=O)c2ccncc2)cc1	0.9	1	104	2	14	6	·	·	·
c1ccc(-c2ccc(-c3nccc4ccccc34)[nH]2)cc1	·	·	·	·	3	·	·	·	·
Cc1ccc(Cn2c(C(C)Nc3nc(C)cs3)nc3cc(Cl)c(Cl)cc32)cc1 (stereo not drawn)	·	·	·	·	10	·	·	·	·
COCCCN(C(C)=O)c1nc(-c2ccc(OC)cc2)cs1	1	2.1	156*	8	-3	-2	145*	100	112*
S=c1cnc2ccccc2[nH]1	1	1	100	26	5	-2	·	·	·
COc1cc2ncc(C(=O)c3ccccc3)c(N3CCN(Cc4ccccc4)CC3)c2cc1OC	·	·	·	·	24	·	·	·	·
COc1c2ccoc2nc2c(OC)c(OCC(OC(C)=O)C(C)(C)O)ccc12 (stereo not drawn)	1.1	1.1	99	9	·	-9	·	·	·
CCC(=O)Nc1ccc2oc(-c3ccccc3Br)nc2c1	0.6	5.7*	160*	118	-7	39	190*	138*	99
NC(=O)c1ccccc1N/C=C/C(=O)c1ccc(F)cc1	0.1	4.2*	154*	136*	·	90*	189*	112	91
COc1ccccc1-c1nc(-c2ccncc2)no1	0.8	2.3	159*	106	-1	18	188*	131	111*
COc1cccc(NC2=Nc3cccc4cccc2c34)c1	0.9	1.2	104	10	-18	5	·	·	·
Cc1ccc(-c2nc(Nc3ccccc3)n[nH]2)cc1	0.8	10*	193*	188*	5	22	290*	153*	122*
O=C(Nc1ccc(-c2nc3cccnc3s2)cc1)c1ccco1	0.5	3.9*	152*	216*	2	49	227*	113	97
Cc1cccc(N/C=C/c2onc(C)c2[N+](=O)[O-])c1	1.1	1.1	155*	16	-85	-5	199*	141*	107
O=C(Nc1cccc(-c2nnc(-c3ccccc3)o2)c1)C1CC1	0.9	1.1	121	31	0	6	·	·	·
O=C(NC1=NCCS1)c1sc2ccccc2c1Cl	0.4	7.1*	173*	146*	-2	56*	210*	130	116*
Cc1ccc2nsnc2c1NC(=O)c1sc2ccccc2c1Cl	1	1.5	101	20	6	0	·	·	·
c1ccc(-c2nc3ccccc3s2)nc1	0.4	4.7*	158*	123	2	61*	200*	121	102
O=C1/C(=C/Nc2cccc([N+](=O)[O-])c2)CCc2ccccc21	0.8	4.5*	169*	140*	12	23	212*	134*	108
CC1(C)Cc2nc3sc4c(=O)[nH]cnc4c3cc2CS1	0.9	1.5	111	-4	-1	15	·	·	·
Cc1ccc(C(=O)Oc2oc(-c3ccco3)nc2C=Nc2ccc(Cl)cc2)cc1	0.9	7.7*	166*	143*	-12	6	200*	140*	106
Cc1ccc(CSCc2nc3ccccc3[nH]2)cc1	1	1.4	102	16	1	-3	·	·	·
SMILES	FLuc act counter	NF-kB expr up	STAT1 activator	APP 5'UTR act	Rad51 HR inh	FLuc inhib CS	STAT1 act conf	NFkB act	STAT3 act STAT1c
CCCn1nnc(NC(=O)c2ccc3ccccc3c2)n1	0.8	3.2	154*	35	1	20	128	126	95
Cc1ccc(C(=O)N2CCc3ccccc32)cc1NC(=O)c1ccco1	1	1	101	21	9	-4	·	·	·
CCOC(=O)c1sc(-c2ccc(OC)cc2)cc1N	0.7	7.1*	157*	159*	-7	33	206*	137*	109
COc1ccccc1N1CCN(c2nc(-c3ccccc3)cc(C(F)(F)F)n2)CC1	1.1	1	94	12	4	-8	·	·	·
CCOc1ccc2nc(N3CCCCCC3)sc2c1	0.6	7.2*	191*	194*	3	42	246*	144*	106
COc1ccc(-c2nnc(-c3cc4ccccc4oc3=O)o2)cc1	0.9	1.7	104	-22	-14	5	·	·	·
Cc1cc(C)cc(NC(=S)/C(=C(\[O-])c2ccc(Cl)cc2Cl)[n+]2ccccc2)c1	1.1	1	99	1	0	-5	·	·	·
N/C(=N\OC(=O)c1ccccc1Cl)c1ccncc1	0.5	·	162*	94	·	54*	155*	116	99
CC(C)(C)c1ccc(C(=O)O)c(C(=O)c2ccc(C(=O)O)cc2)c1	·	·	·	·	-1	·	·	·	·
O/N=C/C1=C(Cl)c2ccccc2CC1	1.1	1.2	96	14	-1	-10	·	·	·
Cc1ccc(/C=C(\C#N)C(=O)Nc2ccccn2)o1	0.3	4.3*	187*	100	9	68*	205*	138*	111*
Brc1ccc([C@H]2CN3CCSC3=N2)cc1	·	·	·	·	-7	·	·	·	·
Fc1ccccc1CSc1nnc(-c2cccnc2)o1	1	3.5*	161*	72	6	3	147*	119	110
O/N=C/c1cc(Cl)ccc1OCc1cccc2ccccc12	1.1	1	97	3	-11	-7	·	·	·
O=C1c2ccccc2C(=O)N1CCc1c[nH]c2ccccc12	0.8	4.6*	158*	101	5	25	177*	129	99
COc1ccc(N(/N=C2\Sc3ccccc3C2=O)C(C)=O)cc1	1	4.8*	151*	172*	4	4	191*	123	110
